# Assay results collected from several papers.
# Lines come from different studies, so protocols differ.
# Target: Phosphatidylinositol 5-phosphate 4-kinase type-2 gamma (PIP4K2C, Homo sapiens, UniProt Q8TBX8)
# One construct used (Q8TBX8 1-421): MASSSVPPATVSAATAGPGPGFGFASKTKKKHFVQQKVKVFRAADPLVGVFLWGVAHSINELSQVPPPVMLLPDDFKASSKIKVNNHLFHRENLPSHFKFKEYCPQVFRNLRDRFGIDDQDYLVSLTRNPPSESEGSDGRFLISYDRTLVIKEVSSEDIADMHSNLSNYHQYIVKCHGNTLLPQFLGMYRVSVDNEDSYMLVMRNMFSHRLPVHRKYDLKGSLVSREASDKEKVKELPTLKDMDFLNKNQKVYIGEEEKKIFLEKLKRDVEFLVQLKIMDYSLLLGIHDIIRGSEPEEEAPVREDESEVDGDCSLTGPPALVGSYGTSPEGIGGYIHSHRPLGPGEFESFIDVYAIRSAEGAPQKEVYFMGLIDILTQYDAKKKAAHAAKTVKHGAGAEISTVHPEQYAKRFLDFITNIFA
SMILES,effect on,method,concentration,remaining binding [%]
COc1ccnn2ncc(-c3ccnc(N(C)C)n3)c12,binding,,1 µM,80
CC(C)CC(=O)N1CCc2nc(-c3ccc(Br)cc3)nc(N(C)Cc3ccccc3)c2C1,cell-free assay,competition with immobilised ligand,0.1 µM,96
O=C(c1ccc(Nc2ncc(Cl)c(-c3cc4ccccc4s3)n2)cc1)N1CCC(N2CCCC2)CC1,binding,competition with immobilised ligand,1 µM,6.7
CCS(=O)(=O)c1cc2cc(C[C@@](O)(CC(C)(C)c3ccc(F)cc3C(N)=O)C(F)(F)F)[nH]c2cn1,cell-free assay,competition with immobilised ligand,1 µM,100
N[C@H]1CCN(c2nccc(-c3cnn4ncccc34)n2)C1,binding,,1 µM,81
CNC(=O)c1ccc(Nc2ncc(C(F)(F)F)c(NCc3nccnc3N(C)S(C)(=O)=O)n2)cc1,cell-free assay,competition with immobilised ligand,0.1 µM,40
O=C(NCCCN1CCOCC1)c1ccc(Nc2ncc(Cl)c(-c3ccc(Cl)s3)n2)cc1,binding,competition with immobilised ligand,1 µM,15
COc1ncc2cc3ccccc3nc2c1C#N,cell-free assay,competition with immobilised ligand,5 µM,100
CN(C)c1nccc(-c2cnc3ncccn23)n1,binding,,1 µM,93
Cc1c(NC(=O)c2cc(C(N)=O)nc3cc(F)ccc23)c(C(F)(F)F)nn1Cc1ccc(C(C)(C)C)cc1,cell-free assay,competition with immobilised ligand,1 µM,76
CN(C)c1ncc(F)c(-c2cnn3ncccc23)n1,binding,,1 µM,95
COc1cnc(Nc2cccc(S(N)(=O)=O)c2)nc1N1CCN(c2ccccc2)CC1,binding,competition with immobilised ligand,1 µM,95
Cc1cc(C)c(-n2ccn3nc(-c4cccnc4)cc23)cc1NC(=O)c1cc(C#N)cc(S(F)(F)(F)(F)F)c1,cell-free assay,competition with immobilised ligand,0.1 µM,89.9
FC(F)(F)Oc1cccc(-c2cnc3ccc(-c4ccncc4)nn23)c1,cell-free assay,competition with immobilised ligand,5 µM,32
Cc1cnc(Nc2ccc(C(=O)N3CCC(N4CCCC4)CC3)cc2)nc1-c1cc2ccccc2s1,binding,competition with immobilised ligand,1 µM,5.6
Cc1nc(NC(=O)N2CCC[C@H]2C(N)=O)sc1-c1ccnc(C(C)(C)C(F)(F)F)c1,binding,competition with immobilised ligand,10 µM,100
C[C@@H]1CCN(c2nccc(-c3cnn4ncccc34)n2)C1,binding,,1 µM,40
O=C(NCC1CCOCC1)c1n[nH]cc1NC(=O)c1c(F)cccc1F,binding,competition with immobilised ligand,1 µM,91
Cc1cnn2ncc(-c3ccnc(N(C)C)n3)c2c1,binding,,1 µM,80
Cc1cc(-n2nc(Cc3cc(F)cc(C(F)(F)F)c3)nc2C)ccc1C(N)=O,cell-free assay,competition with immobilised ligand,1 µM,100
F[C@@H]1CCN(c2nccc(-c3cnn4ncccc34)n2)C1,binding,,1 µM,100
CC(=O)N1CCC(c2ccc(C(=O)NC3=NCCN3)cc2C(F)(F)F)CC1,cell-free assay,competition with immobilised ligand,1 µM,94
